According to ChEMBL document CHEMBL1153580, “Synthesis and pharmacological investigation of 3-(substituted 1-phenylethanone)-4-(substituted phenyl)-1, 2, 3, 4-tetrahydropyrimidine-5-carboxylates” (Eur J Med Chem, 2009):

Tests used:
[1] = tested on: Rattus norvegicus; assay: Antihypertensive activity in Norwegian albino rat assessed as inhibition of DOCA salt-induced systolic blood pressure at 10 mg/kg, po after 300 mins by non-invasive tail-cuff method; format: functional; details: Artery, 5 h
Procedure, shortened: (§1)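 Male rats (200–250 g), uninephrectomized under pentobarbital (50 mg/kg i.p.); one week later DOCA s.c. 30–50 mg/kg/week, with 1% w/v NaCl in drinking water. Groups of six, trained in restrainer, tail warmed at 33–34 °C. Compound in 0.5% CMC, 10 mg/kg orally. Systolic pressure read by tail-cuff before dosing and from 1 h after; three readings averaged. ANOVA.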

[2] = tested on: Rattus norvegicus; assay: Antiinflammatory activity in Norwegian albino rat assessed as inhibition of carrageenan-induced paw edema at 100 mg/kg, po after administered 60 mins prior to carrageenan-challenge measured after 1 hr; format: functional
Procedure, shortened: (§2)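 Compound given orally as 100 mg/kg suspension in 0.5% CMC. 60 min later, carrageenan injected sub-plantar into the left hind paw. Paw volume measured within 30 s of injection, then at 1–5 h. % inhibition = [1−(Dt/Dc)]×100, where Dt and Dc are mean relative paw-volume changes in test and control. ANOVA.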

[3] = tested on: Rattus norvegicus; assay: Antihypertensive activity in Norwegian albino rat assessed as inhibition of DOCA salt-induced diastolic blood pressure at 10 mg/kg, po after 60 mins by invasive carotid artery cannulation method; format: functional; details: 1 h
Procedure, shortened: (§3)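 Male rats (200–250 g), uninephrectomized and given DOCA s.c. (30–50 mg/kg/week) with 1% NaCl drinking water. Anesthetized with pentobarbital (35 mg/kg i.p.); left carotid artery cannulated and exteriorized. After recovery and a baseline reading, compound given orally by feeding needle. Diastolic pressure recorded via transducer at 15, 30, 60, 120 and 180 min. Mean ± S.E.M.; repeated-measures ANOVA.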

[4] = tested on: Rattus norvegicus; assay: Antihypertensive activity in Norwegian albino rat assessed as inhibition of DOCA salt-induced diastolic blood pressure at 10 mg/kg, po after 30 mins by invasive carotid artery cannulation method; format: functional; details: 0.5 h; procedure, shortened: as §3
[5] = tested on: Rattus norvegicus; assay: Antihypertensive activity in Norwegian albino rat assessed as inhibition of DOCA salt-induced systolic blood pressure at 10 mg/kg, po after 180 mins by non-invasive tail-cuff method; format: functional; details: Artery, 3 h; procedure, shortened: as §1
[6] = tested on: Rattus norvegicus; assay: Antihypertensive activity in Norwegian albino rat assessed as inhibition of DOCA salt-induced systolic blood pressure at 10 mg/kg, po after 30 mins by non-invasive tail-cuff method; format: functional; details: Artery, 0.5 h
[7] = tested on: Rattus norvegicus; assay: Antihypertensive activity in Norwegian albino rat assessed as inhibition of DOCA salt-induced systolic blood pressure at 10 mg/kg, po after 240 mins by non-invasive tail-cuff method; format: functional; details: Artery, 4 h; procedure, shortened: as §1
[8] = tested on: Rattus norvegicus; assay: Gastrointestinal toxicity in albino rat assessed as ulcerogenic index at 50 mg/kg, po; format: organism-based; parameters: dose 50 mg/kg, route oral; details: in vivo
Procedure, shortened: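 Albino rats (150–200 g), six per group, food but not water withheld 24 h. Compound given p.o. at 50 mg/kg; controls received 1% methyl cellulose. Rats fed 17 h, then killed; stomach opened along greater curvature and examined under 4× magnifier. Lesions scored as large (>2 mm), small (1–2 mm) or punctiform (<1 mm). Severity index = treated mean score minus control mean score.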

[9] = tested on: Mus musculus; assay: Analgesic activity against acetic acid-induced writhing in Swiss albino mouse assessed as protection at 20 mg/kg, po; format: functional
Procedure, shortened: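 Swiss albino mice (25–30 g), six per group, habituated 30 min individually in the test cage. Compound in 1% CMC given p.o. at 20 mg/kg. 1 h later, acetic acid injected i.p.; writhes (arching of back, body elongation, hind-limb extension) counted 5–15 min after injection. % inhibition = (n−n′)/n×100, where n and n′ are mean writhes in control and test.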

[10] = tested on: Rattus norvegicus; assay: Antihypertensive activity in Norwegian albino rat assessed as inhibition of DOCA salt-induced diastolic blood pressure at 10 mg/kg, po after 120 mins by invasive carotid artery cannulation method; format: functional; details: 2 h; procedure, shortened: as §3
[11] = tested on: Rattus norvegicus; assay: Antihypertensive activity in Norwegian albino rat assessed as inhibition of DOCA salt-induced diastolic blood pressure at 10 mg/kg, po after 240 mins by invasive carotid artery cannulation method; format: functional; details: 4 h
[12] = tested on: Rattus norvegicus; assay: Antiinflammatory activity in Norwegian albino rat assessed as inhibition of carrageenan-induced paw edema at 100 mg/kg, po after administered 60 mins prior to carrageenan-challenge measured after 3 hrs; format: functional; procedure, shortened: as §2
[13] = tested on: Rattus norvegicus; assay: Antihypertensive activity in Norwegian albino rat assessed as inhibition of DOCA salt-induced systolic blood pressure at 10 mg/kg, po after 60 mins by non-invasive tail-cuff method; format: functional; details: Artery, 1 h; procedure, shortened: as §1
[14] = tested on: Rattus norvegicus; assay: Antihypertensive activity in Norwegian albino rat assessed as inhibition of DOCA salt-induced systolic blood pressure at 10 mg/kg, po after 15 mins by non-invasive tail-cuff method; format: functional; details: Artery, 0.25 h
[15] = tested on: Rattus norvegicus; assay: Antihypertensive activity in Norwegian albino rat assessed as inhibition of DOCA salt-induced diastolic blood pressure at 10 mg/kg, po after 180 mins by invasive carotid artery cannulation method; format: functional; details: 3 h; procedure, shortened: as §3
[16] = tested on: Rattus norvegicus; assay: Antihypertensive activity in Norwegian albino rat assessed as inhibition of DOCA salt-induced systolic blood pressure at 10 mg/kg, po after 360 mins by non-invasive tail-cuff method; format: functional; details: Artery, 6 h; procedure, shortened: as §1
[17] = tested on: Rattus norvegicus; assay: Antihypertensive activity in Norwegian albino rat assessed as inhibition of DOCA salt-induced systolic blood pressure at 10 mg/kg, po after 480 mins by non-invasive tail-cuff method; format: functional; details: Artery, 8 h; procedure, shortened: as §1
[18] = tested on: Rattus norvegicus; assay: Antihypertensive activity in Norwegian albino rat assessed as inhibition of DOCA salt-induced systolic blood pressure at 10 mg/kg, po after 120 mins by non-invasive tail-cuff method; format: functional; details: Artery, 2 h; procedure, shortened: as §1
[19] = tested on: Rattus norvegicus; assay: Antiinflammatory activity in Norwegian albino rat assessed as inhibition of carrageenan-induced paw edema at 100 mg/kg, po after administered 60 mins prior to carrageenan-challenge measured after 5 hrs; format: functional; procedure, shortened: as §2
[20] = tested on: Rattus norvegicus; assay: Antihypertensive activity in Norwegian albino rat assessed as inhibition of DOCA salt-induced diastolic blood pressure at 10 mg/kg, po after 15 mins by invasive carotid artery cannulation method; format: functional; details: 0.25 h; procedure, shortened: as §3
[21] = tested on: Rattus norvegicus; assay: Antihypertensive activity in Norwegian albino rat assessed as inhibition of DOCA salt-induced systolic blood pressure at 10 mg/kg, po after 420 mins by non-invasive tail-cuff method; format: functional; details: Artery, 7 h; procedure, shortened: as §1

Row | Compound | inhibition in vivo at 10 mg/kg [1] [%] | inhibition in vivo at 100 mg/kg [2] [%] | inhibition in vivo at 10 mg/kg [3] [%] | inhibition in vivo at 10 mg/kg [4] [%] | inhibition in vivo at 10 mg/kg [5] [%] | inhibition in vivo at 10 mg/kg [6] [%] | inhibition in vivo at 10 mg/kg [7] [%] | UI [8] | Activity [9] [%] | inhibition in vivo at 10 mg/kg [10] [%] | inhibition in vivo at 10 mg/kg [11] [%] | inhibition in vivo at 100 mg/kg [12] [%] | inhibition in vivo at 10 mg/kg [13] [%] | inhibition in vivo at 10 mg/kg [14] [%] | inhibition in vivo at 10 mg/kg [15] [%] | inhibition in vivo at 10 mg/kg [16] [%] | inhibition in vivo at 10 mg/kg [17] [%] | inhibition in vivo at 10 mg/kg [18] [%] | inhibition in vivo at 100 mg/kg [19] [%] | inhibition in vivo at 10 mg/kg [20] [%] | further results
1 | CCOC(=O)C1=C(C)NC(OC)N(CC(=O)c2ccc(OC)cc2)C1c1ccccc1 (stereo unspecified) | 38.3 | 37.1 | 23.5 | 8.97 | 28 | 6.49 | 36.8 | 0.74 | 45.8 | 30.1 | 47.8 | 38.4 | 13.8 | 1 | 37.8 | 41.6 | 46.5 | 20.5 | 42.6 | 1.84 | inhibition in vivo at 10 mg/kg [21]: 45.1%
2 | CCOC(=O)C1=C(C)NC(OC)N(CC(=O)c2ccc(Cl)cc2)C1c1ccc(O)cc1 (stereo unspecified) | 39.6 | 36.6 | 22.5 | 10.3 | 28.4 | 6.36 | 36.7 | 0.45 | 45.66 | 30.1 | 47.8 | 38.8 | 15.1 | 1 | 38.3 | 42 | 45.5 | 23.1 | 42 | 1.43 | inhibition in vivo at 10 mg/kg [21]: 44%
3 | CCOC(=O)C1=C(C)NC(OC)N(CC(=O)c2ccc(Cl)cc2)C1c1ccc(OC)cc1 (stereo unspecified) | 41.4 | 37.8 | 23.5 | 10.1 | 28 | 6.58 | 36 | 0.45 | 49.56 | 30.1 | 47.7 | 39.5 | 18.2 | 1.57 | 37.9 | 42.9 | 51.9 | 23.8 | 42 | 1.79 | inhibition in vivo at 10 mg/kg [21]: 49.4%
4 | CCOC(=O)C1=C(C)NC(OC)N(CC(=O)c2ccc(Cl)cc2)C1c1ccc(C)cc1 (stereo unspecified) | 39.5 | 37.1 | 22.5 | 10.5 | 28 | 11.1 | 36.8 | 0.76 | 53.17 | 30.4 | 47.8 | 38.8 | 13.8 | 1.61 | 37.8 | 42 | 45.7 | 24 | 47.3 | 2.35 | inhibition in vivo at 10 mg/kg [21]: 44%
5 | CCOC(=O)C1=C(C)NC(OC)N(CC(=O)c2ccc(OC)cc2)C1c1ccc(OC)cc1 (stereo unspecified) | 40.1 | 37.7 | 23.5 | 12.1 | 27.8 | 6.58 | 36 | 0.2 | 51.33 | 31.1 | 48.8 | 39.8 | 15.1 | 1.57 | 39.4 | 41.9 | 48.6 | 21.6 | 47.2 | 3.33 | inhibition in vivo at 10 mg/kg [21]: 46.5%
6 | CCOC(=O)C1=C(C)NC(OC)N(CC(=O)c2ccccc2)C1c1ccc(OC)cc1 (stereo unspecified) | 41.4 | 38.8 | 22.9 | 10.6 | 28 | 6.58 | 36 | 0.75 | 59.76 | 30.9 | 48.2 | 40.5 | 13.7 | 1.57 | 37.9 | 42.9 | 45.9 | 20.4 | 52.6 | 2.3 | inhibition in vivo at 10 mg/kg [21]: 45%
